Reference: ChEMBL document CHEMBL1129624, “10-substituted 11-oxygenated (R)-aporphines: synthesis, pharmacology, and modeling of 5-HT1A receptor interactions” (J Med Chem, 1996)

Columns and labels:
D(2) dopamine receptor [1] = biological target: T1, D(2) dopamine receptor (Homo sapiens, UniProt P14416); test: In vitro affinity at human cloned Dopamine receptor D2A by [3H]-raclopride displacement.
D(1A) dopamine receptor [2] = biological target: T2, D(1A) dopamine receptor (Rattus norvegicus, UniProt P18901); test: In vitro affinity at Dopamine receptor D1 of rat striatum by [3H]SCH-23390 displacement.; assay type: tissue-based
[3] = biological target: T3, 5-hydroxytryptamine receptor 1A (Rattus norvegicus, UniProt P19327); test: In vitro affinity at 5-hydroxytryptamine 1A receptor of rat hippocampus by [3H]8-OH-DPAT displacement.; assay type: tissue-based
T3 sequence (P19327 whole entry): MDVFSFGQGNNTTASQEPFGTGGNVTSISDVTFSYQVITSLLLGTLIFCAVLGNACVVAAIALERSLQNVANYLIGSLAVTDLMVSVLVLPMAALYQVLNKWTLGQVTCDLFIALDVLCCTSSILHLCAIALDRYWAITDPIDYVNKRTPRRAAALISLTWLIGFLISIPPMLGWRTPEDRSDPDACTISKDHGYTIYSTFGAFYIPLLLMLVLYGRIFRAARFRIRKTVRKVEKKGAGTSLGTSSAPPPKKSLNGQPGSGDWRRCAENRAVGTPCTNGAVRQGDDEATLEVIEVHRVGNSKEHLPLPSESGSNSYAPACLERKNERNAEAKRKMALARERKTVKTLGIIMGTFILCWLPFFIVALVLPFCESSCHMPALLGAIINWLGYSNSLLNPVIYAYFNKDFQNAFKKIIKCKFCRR
Method in brief: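 Incubation in 50 mM Tris–HCl pH 7.4 containing 2.0 mM CaCl2, 1.0 mM MgCl2, 1.0 mM MnCl2 and 5.7 mM ascorbic acid, 45 min at 37 °C. Nonspecific binding defined with 100 μM 5-HT·HCl. Otherwise run as in an earlier report.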

Rattus norvegicus [4] = test: In vivo effect on 5-hydroxytryptophan (5-HTP) accumulation following decarboxylase inhibition was investigated on striatum of reserpine-pretreated rats.; assay type: functional
Method in brief: (§1)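 Rats pretreated with reserpine (5 mg/kg sc) 18–20 h before. Single sc doses of test agent in saline, sometimes with a few drops of glacial HOAc. Decarboxylase then blocked with NSD1015 (117 mg/kg sc). DOPA and 5-HTP measured in dissected brain regions by HPLC with electrochemical detection. Values given as percent of saline controls, n = 2–4. Statistics by one-way ANOVA with Fisher's PLSD.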

Rattus norvegicus [5] = test: In vivo effects on dihydroxyphenylalanine (DOPA) accumulation following decarboxylase inhibition was tested on striatum of reserpine-pretreated rats.; assay type: functional; method in brief: as §1
Rattus norvegicus [6] = test: In vivo effects on dihydroxyphenylalanine (DOPA) accumulation following decarboxylase inhibition was tested on cortex of reserpine-pretreated rats; assay type: functional; method in brief: as §1
Rattus norvegicus [7] = test: In vivo effects of single doses on dihydroxyphenylalanine (DOPA) accumulation following decarboxylase inhibition was investigated on limbic forebrain of reserpine-pretreated rats.; assay type: functional, Limbic system; method in brief: as §1
Rattus norvegicus [8] = test: In vivo effects on 5-hydroxytryptophan (5-HTP) accumulation following decarboxylase inhibition was tested on cortex of reserpine-pretreated rats.; assay type: functional; method in brief: as §1
Rattus norvegicus [9] = test: In vivo effect on 5-hydroxytryptophan (5-HTP) accumulation following decarboxylase inhibition was tested on limbic forebrain of reserpine-pretreated rats.; assay type: functional, Limbic system; method in brief: as §1
D(1A) dopamine receptor [10] = biological target: T2, D(1A) dopamine receptor; test: In vitro affinity at Dopamine receptor D1 of rat striatum by [3H]SCH-23,390 displacement.; assay type: tissue-based
D(2) dopamine receptor [11] = biological target: T1, D(2) dopamine receptor; test: In vitro affinity at human cloned Dopamine receptor D2A by [3H]raclopride displacement.
Rattus norvegicus [12] = test: In vivo effect on dihydroxyphenylalanine (DOPA) accumulation following decarboxylase inhibition was tested on cortex of reserpine-pretreated rats; assay type: functional; method in brief: as §1
Rattus norvegicus [13] = test: In vivo effect on dihydroxyphenylalanine (DOPA) accumulation following decarboxylase inhibition was tested on striatum of reserpine-pretreated rats.; assay type: functional; method in brief: as §1

T2 sequence (P18901 whole entry): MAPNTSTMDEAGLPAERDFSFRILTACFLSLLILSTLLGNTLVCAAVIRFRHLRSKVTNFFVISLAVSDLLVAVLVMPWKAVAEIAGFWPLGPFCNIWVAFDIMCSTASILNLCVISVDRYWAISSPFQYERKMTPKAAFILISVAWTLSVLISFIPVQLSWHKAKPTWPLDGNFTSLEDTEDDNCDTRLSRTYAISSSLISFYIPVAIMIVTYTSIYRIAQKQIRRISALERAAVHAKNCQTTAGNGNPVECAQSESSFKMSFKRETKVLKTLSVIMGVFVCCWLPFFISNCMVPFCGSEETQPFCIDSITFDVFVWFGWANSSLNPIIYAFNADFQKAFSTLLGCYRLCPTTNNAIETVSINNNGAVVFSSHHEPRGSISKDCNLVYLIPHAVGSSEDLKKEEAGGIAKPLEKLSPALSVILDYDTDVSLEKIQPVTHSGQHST
T1 sequence (P14416 whole entry): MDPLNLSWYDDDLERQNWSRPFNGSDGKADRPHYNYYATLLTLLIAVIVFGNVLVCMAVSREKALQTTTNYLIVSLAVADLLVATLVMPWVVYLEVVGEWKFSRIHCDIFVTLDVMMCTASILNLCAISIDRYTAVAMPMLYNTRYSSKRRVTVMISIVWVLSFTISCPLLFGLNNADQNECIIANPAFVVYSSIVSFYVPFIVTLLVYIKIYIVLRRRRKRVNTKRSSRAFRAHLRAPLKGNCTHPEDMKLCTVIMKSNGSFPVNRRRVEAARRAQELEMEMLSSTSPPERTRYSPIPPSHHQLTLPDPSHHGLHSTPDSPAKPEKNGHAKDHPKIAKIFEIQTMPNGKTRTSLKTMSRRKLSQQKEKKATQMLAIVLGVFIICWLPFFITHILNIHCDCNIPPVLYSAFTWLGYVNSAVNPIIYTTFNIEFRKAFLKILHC

Structure (SMILES)	Ki (D(2) dopamine receptor [1])	Ki (D(1A) dopamine receptor [2])	Ki [3]	also measured
CCc1ccc2c(c1O)-c1cccc3c1[C@@H](C2)N(C)CC3	2.05 µM	0.782 µM	0.0092 µM	
Cc1ccc2c(c1O)-c1cccc3c1[C@@H](C2)NCC3	> 10 µM	23.8 µM	0.0032 µM	Accumulation (Rattus norvegicus [4]): 47; Accumulation (Rattus norvegicus [5]): 78; Accumulation (Rattus norvegicus [6]): 93; Accumulation (Rattus norvegicus [7]): 85; Accumulation (Rattus norvegicus [8]): 40; Accumulation (Rattus norvegicus [9]): 37
COc1c(C)ccc2c1-c1cccc3c1[C@@H](C2)NCC3			0.0126 µM	Ki (D(1A) dopamine receptor [10]): > 5 µM; Ki (D(2) dopamine receptor [11]): 4.71 µM
CCCN1CCc2cccc3c2[C@H]1Cc1ccc(C)c(OC)c1-3	0.238 µM	> 2 µM	0.0108 µM	
COc1c(-c2ccco2)ccc2c1-c1cccc3c1[C@@H](C2)N(C)CC3			0.995 µM	Ki (D(1A) dopamine receptor [10]): 14 µM; Ki (D(2) dopamine receptor [11]): 0.582 µM
COc1c(C)ccc2c1-c1cccc3c1[C@@H](C2)N(Cc1ccccc1)CC3				Ki (D(1A) dopamine receptor [10]): > 5 µM; Ki (D(2) dopamine receptor [11]): > 5 µM
CN1CCc2cccc3c2[C@H]1Cc1ccc(-c2ccccc2)c(O)c1-3	> 1 µM	9.4 µM	1.09 µM	
CCCN1CCc2cccc3c2[C@H]1Cc1ccc(C)c(O)c1-3	0.249 µM	> 2 µM	0.0123 µM	Accumulation (Rattus norvegicus [4]): 104; Accumulation (Rattus norvegicus [5]): 72; Accumulation (Rattus norvegicus [6]): 116; Accumulation (Rattus norvegicus [7]): 81; Accumulation (Rattus norvegicus [8]): 102; Accumulation (Rattus norvegicus [9]): 104
CCCN1CCc2cccc3c2[C@H]1Cc1ccc(OS(=O)(=O)C(F)(F)F)c(OC)c1-3	0.403 µM	> 2 µM	3.3 µM	
COc1c(C(C)=O)ccc2c1-c1cccc3c1[C@@H](C2)N(C)CC3			0.15 µM	Ki (D(1A) dopamine receptor [10]): 4.82 µM; Ki (D(2) dopamine receptor [11]): 2.98 µM
CC(=O)c1ccc2c(c1O)-c1cccc3c1[C@@H](C2)N(C)CC3	2.76 µM	4.62 µM		
CCc1ccc2c(c1OC)-c1cccc3c1[C@@H](C2)N(C)CC3	0.411 µM	1.03 µM	0.0175 µM	
C=Cc1ccc2c(c1OC)-c1cccc3c1[C@@H](C2)N(C)CC3			0.108 µM	Ki (D(1A) dopamine receptor [10]): 1.44 µM; Ki (D(2) dopamine receptor [11]): 1.75 µM
COc1c(C)ccc2c1-c1cccc3c1[C@@H](C2)N(C)CC3	0.248 µM	0.393 µM	0.0075 µM	
COc1c(C)ccc2c1-c1cccc3c1[C@@H](C2)N(C(C)C)CC3	> 1 µM	> 5 µM	0.64 µM	
Cc1ccc2c(c1O)-c1cccc3c1[C@@H](C2)N(Cc1ccccc1)CC3	> 1 µM	> 5 µM	0.772 µM	
COc1c(OS(=O)(=O)C(F)(F)F)ccc2c1-c1cccc3c1[C@@H](C2)N(C)CC3	1.04 µM	> 2 µM	1.62 µM	
Cc1ccc2c(c1O)-c1cccc3c1[C@@H](C2)N(C(C)C)CC3	> 1 µM	> 10 µM	0.241 µM	
Cc1ccc2c(c1O)-c1cccc3c1[C@@H](C2)N(C)CC3				Accumulation (Rattus norvegicus [4]): 70; Accumulation (Rattus norvegicus [12]): 100; Accumulation (Rattus norvegicus [7]): 84; Accumulation (Rattus norvegicus [8]): 72; Accumulation (Rattus norvegicus [13]): 90; Accumulation (Rattus norvegicus [9]): 58
